In PubChem BioAssay AID624038 (The Scripps Research Institute Molecular Screening Center, 2012):
About 1,100 (0.31%) of roughly 360,000 compounds were called active.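 Rule for the calls: active = activation above the run cutoff, the mean activation of all test compounds plus 3 SD (cut at about 18% in these data); inactive = the rest.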 The entries come from a sample that favours actives as a whole.

These compounds were tested against Muscarinic acetylcholine receptor M5 (Homo sapiens) (UniProt P08912) (assay: human M5 muscarinic receptor positive allosteric modulators, primary screen, CHO-K1 cells, Fluo-8 calcium fluorescence (AID 624038)). Conditions: CHO-K1 hM5, Fluo-8 calcium, ACh EC20 PAM; at 3 µM; active compounds read high; 0% = ACh EC20, 100% = ACh EC100.
Chain of Muscarinic acetylcholine receptor M5 (Homo sapiens) (P08912 whole entry, looked up): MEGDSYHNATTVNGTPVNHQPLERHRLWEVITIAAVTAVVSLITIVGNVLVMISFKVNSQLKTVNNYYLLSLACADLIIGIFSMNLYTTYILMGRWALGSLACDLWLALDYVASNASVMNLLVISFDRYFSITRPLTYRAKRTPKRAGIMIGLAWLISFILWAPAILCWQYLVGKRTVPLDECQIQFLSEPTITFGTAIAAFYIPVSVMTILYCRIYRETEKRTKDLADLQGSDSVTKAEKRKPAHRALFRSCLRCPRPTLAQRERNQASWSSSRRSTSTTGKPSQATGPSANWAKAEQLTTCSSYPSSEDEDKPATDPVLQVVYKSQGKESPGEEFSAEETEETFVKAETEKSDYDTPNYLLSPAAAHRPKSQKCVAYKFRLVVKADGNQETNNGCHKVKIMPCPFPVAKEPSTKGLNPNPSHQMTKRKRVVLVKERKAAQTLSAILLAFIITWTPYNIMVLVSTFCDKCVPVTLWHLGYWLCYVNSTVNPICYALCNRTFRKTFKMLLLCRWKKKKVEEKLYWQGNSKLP
Outline: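 Replicates: One well per compound, no replicates | System: Human M5 receptor in CHO-K1 cells | Benchmarks: Low control EC20 acetylcholine (0%), high control EC100 acetylcholine (100%) | Probe or stimulus: Acetylcholine, EC20 level | Times: Fluo-8 loading 80 min at 37 °C plus 30 min room temperature | Signal: Intracellular calcium via Fluo-8 fluorescence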

SMILES	activation
CC(NCc1cccs1)C(=O)Nc1cc(Cl)cc(Cl)c1 (configuration not stated)	-6.98% (inactive)
O=C(NC1CCCCC1)C1CCC(CNS(=O)(=O)c2ccccc2)CC1 (configuration not stated)	-2.41% (inactive)
COCCNC(=O)C1CCCN(Cc2ccccc2Cl)CC1 (configuration not stated)	0.83% (inactive)
Cc1ccc(Br)c(NS(=O)(=O)c2cccc(C(=O)N3CCNC(=O)C3)c2)c1	-1.57% (inactive)
COC(=O)CNC(=O)c1ccccc1F	22.4% (active)
CCC(=O)c1ccc(OCC(O)CN2CCN(c3cccc(C(F)(F)F)c3)CC2)cc1 (configuration not stated)	-10.8% (inactive)
COC(=O)c1ccc(NC(=O)C23CC4CC(C2)CC(n2cnc(Cl)n2)(C4)C3)cc1	3.27% (inactive)
CCOC(=O)c1ccc2c(c1)nc(SCC(=O)NC(C)C)n2CC	0.07% (inactive)
Cc1cc(C)c(OCCN2CC(C)OC(C)C2)c(Br)c1 (configuration not stated)	23.1% (active)
CCNC(=S)NNC(=O)C1CCN(Cc2ccccc2)CC1	22.7% (active)
CC(C)Cn1c(=O)c2ccccc2n2c(CCC(=O)NCc3ccccn3)nnc12	-4.54% (inactive)
N#Cc1c(-c2ccccc2)c(-c2ccccc2)n[nH]c1=O	20.6% (active)
COc1cc(OC)c(NC(=O)C2CCCN2C(=O)OCc2ccccc2)cc1Cl (configuration not stated)	2.68% (inactive)
O=C(NNC(=O)C1CCC1)c1ccccc1	2.72% (inactive)
CCCCc1ccc(NC(=O)NCc2cccnc2)cc1	2.66% (inactive)
CCCCCCN1CCN(C2CN(Cc3cn(CCCCCC)nn3)S(=O)(=O)C2)CC1 (configuration not stated)	0.04% (inactive)
Cc1ccc2oc(=O)c3cnn(CC(=O)N4CCN(c5ccccn5)CC4)c3c2c1	-15.1% (inactive)
CCN(CC)c1ccc(C2C3CCCCC3(O)CCN2CC(=O)Nc2ccccc2)cc1 (configuration not stated)	-6.54% (inactive)
O=C(NNS(=O)(=O)c1ccc(F)cc1)c1cnccn1	-12.5% (inactive)
CN(C)c1ccc(/C=N/NC(=O)c2ccc(Cn3cc(Br)cn3)o2)cc1	-6.88% (inactive)
CCOC(=O)C1=C(C)OC(N)=C(C#N)C1c1cncc(-c2ccc(F)cc2)c1 (configuration not stated)	-7.72% (inactive)
COc1ccc(C(=O)NC2CCN(C(=O)Nc3ccc(F)cc3)CC2)cc1	1.29% (inactive)
COc1ccc(C2=NN(C(=O)CSc3nnnn3C)C(c3ccco3)C2)cc1 (configuration not stated)	8.48% (inactive)
CC(C)(C)C1CCC(OC(=O)CCC(=O)Nc2ccccc2)CC1 (configuration not stated)	-2.13% (inactive)
CC(C)Oc1ccc(CN2CCC(n3nccc3NC(=O)c3cccnc3)CC2)cc1	0.11% (inactive)

SMILES	activation
Cc1nn(Cc2ccccc2)c(C)c1NS(=O)(=O)c1ccccc1	-9.59% (inactive)
CCN(Cc1nc2ccccc2c(=O)[nH]1)Cc1cc(=O)oc2cc(C)c(C)cc12	-12.3% (inactive)
COc1cc(OC)cc(C(=O)NCC(=O)OCC(=O)NC(C)CCc2ccccc2)c1 (configuration not stated)	21.1% (active)
COc1ccc(C(C(=O)NC2CCCCC2)N(C(=O)c2snc(C(N)=O)c2N)c2ccccc2OC)cc1 (configuration not stated)	-2.86% (inactive)
Cc1nn(C)c(C)c1Sc1ccccc1N	-3.24% (inactive)
Cc1cc(N2CCCC2)ccc1NC(=O)COc1ccc(Cl)cc1	-6.11% (inactive)
Cn1ncc2c(Nc3cccc4ccccc34)ncnc21	43.5% (active)
O=C(OC12CC3CC(CC(C3)C1)C2)c1ccc(NCc2cc(O)ccc2O)cc1	21.9% (active)
CCc1ccc(NC(=O)C(=O)N/N=C(\C)CC(=O)NCCOC)cc1	3.15% (inactive)
OCC[C@H]1C[C@H](O)[C@@H](O)[C@]2(CCCCO2)O1	19.8% (active)
CCCNCc1cc(OCC)c(OCC(=O)Nc2ccccc2)cc1Br	-3.11% (inactive)
O=C(CCn1c(=O)oc2ccccc21)Nc1ccon1	3.01% (inactive)
CC(=O)c1c(C)[nH]c(C(=O)NCCCN2CCCC2)c1C	18.1% (active)
CC(C)(C)NC(=O)CN(C(=O)c1csnn1)c1ccccc1-c1ccccc1	-2.48% (inactive)
Cc1c(-c2cccc(Cl)c2)nc2ccccc2c1C(=O)OCC(=O)N(C)C1CCS(=O)(=O)C1 (configuration not stated)	20.2% (active)
CCOC(=O)/C(=N\Nc1ccccc1Cl)N(C)C1CCS(=O)(=O)C1 (configuration not stated)	-8.17% (inactive)
CCN(CC)C(=O)CSc1nnc(CNc2ccc(F)cc2)n1Cc1ccco1	26.3% (active)
O=C(NNS(=O)(=O)c1c(F)cc(F)c(Cl)c1F)C12CC3CC(CC(C3)C1)C2	-0.38% (inactive)
Cc1cc(NS(=O)(=O)c2ccc(NC(=O)c3cccc(OC(F)F)c3)cc2)nc(C)n1	1.34% (inactive)
Cc1ccc(C(=O)NC2CCN(C(=O)Nc3ccc(F)cc3)CC2)cc1	-2.54% (inactive)
COc1ccccc1N(C)C(=O)c1cc(S(=O)(=O)N2CCc3ccccc32)cn1C	-2.97% (inactive)
CCOC(=O)CC1(NC(=O)c2cc(COc3cncc(Cl)c3)on2)CCCCC1	-12.1% (inactive)
COc1cccc(N(CC(=O)NC2CCCCCC2)S(=O)(=O)c2ccccc2)c1	-3.45% (inactive)
CCOC(=O)C1CCCN(C(=O)c2ccc(N(C)C)cc2)CC1 (configuration not stated)	-2.3% (inactive)
C[C@H](NC(=O)c1[nH]cnc1C(=O)Nc1nccs1)c1ccccc1	6.95% (inactive)

SMILES	activation
COC(=O)c1ccc(Oc2nc(NC(C)C)nc(SC)n2)cc1	2.31% (inactive)
CCOC(=O)c1cnc(-n2nc(C)cc2C)nc1-n1nc(C)cc1C	37.3% (active)
COc1ccc(NC(=O)CC(NC(C)c2ccccc2)C(=O)O)cc1 (configuration not stated)	-1.9% (inactive)
COC(=O)c1sc(SC)c(S(=O)(=O)C(C)C)c1N/N=C(\C#N)S(=O)(=O)c1ccccn1	3.1% (inactive)
COC(=O)c1ccc(CN2CCC(CO)(Cc3ccc(OC)cc3)CC2)cc1	-13.3% (inactive)
CC(=O)N1CC[n+]2c(-c3ccc([N+](=O)[O-])cc3)csc21	20% (active)
Nc1ccn(CC(=O)N2CCN(c3ccccn3)CC2)c(=O)n1	19% (active)
CC(=O)Nc1ccc(S(=O)(=O)NCCc2ccccc2)cc1	-2.74% (inactive)
O=C(Cc1ccccc1Cl)N1CCN(c2ccccn2)CC1	-0.15% (inactive)
COc1ccc(OCC(=O)NCCS(=O)(=O)N2CCN(c3ccc(F)cc3)CC2)cc1	5.36% (inactive)
COc1cccc(N(CC(=O)N2CCc3ccccc3C2)S(C)(=O)=O)c1	-6.56% (inactive)
CCCC(CNC(=O)COC(=O)C1=NNC(=O)CC1)c1ccc(Cl)cc1Cl (configuration not stated)	8.77% (inactive)
CC(C)CN(C(=O)CSc1nncn1C)C1CCS(=O)(=O)C1 (configuration not stated)	11.7% (inactive)
COc1ccc(CN(C(=O)c2cccs2)c2nccs2)cc1OC	-13.5% (inactive)
FC(F)(F)c1ccnc(Oc2ccc(C3=NCCS3)cc2)c1	-0.95% (inactive)
Cc1c(Cl)cccc1NC(=O)CC1SC(=NCC2CCCO2)NC1=O (configuration not stated)	-3.09% (inactive)
Cc1ccc(C(C(=O)NCc2ccco2)N(CC2CCCO2)C(=O)Cn2nnc3ccccc32)cc1 (configuration not stated)	-1.09% (inactive)
CC(=O)N1CCN(CCN=CC2=C(O)CC(C)(C)CC2=O)CC1	-3.36% (inactive)
Cc1nc(Nc2ccccc2C)c2cnn(C)c2n1	-2.69% (inactive)
Oc1c(C(c2ccco2)N2CCC3(CC2)OCCO3)sc2ncnn12 (configuration not stated)	-1.05% (inactive)
CCOC(=O)C1CCCN(C(=O)c2ccc(C)c(F)c2)CC1 (configuration not stated)	0.17% (inactive)
O=S(=O)(NCCc1ccncc1)c1ccccc1	8.02% (inactive)
O=C(CN1C(=O)NC(Cc2ccccc2)(Cc2ccccc2)C1=O)NCC1CCCCC1	-4.45% (inactive)
COCCCNC(=O)C1CC(=O)N(c2ccc(C)cc2)C1 (configuration not stated)	-2.16% (inactive)
CCCNC(=O)COc1coc(CN2CCN(Cc3ccccc3)CC2)cc1=O	-3.51% (inactive)

SMILES	activation
O=C(O)c1ccc(COCC(F)(F)F)cc1	-0.76% (inactive)
Cc1ccc(C)c(N2CCN(C(=O)CCc3nc(-c4cccc(C(F)(F)F)c4)no3)CC2)c1	-0.63% (inactive)
CCOc1ccc(C(=O)NC2CCN(C(=O)Nc3ccccc3OC)CC2)cc1	19.6% (active)
Cc1cccn2c(=O)c3cc(C(=O)NCCN4CCOCC4)c(=N)n(Cc4cccnc4)c3nc12	28.1% (active)
O=C(COc1ccc(Cl)cc1)NCCS(=O)(=O)N1CCN(c2ccc(F)cc2)CC1	-8.06% (inactive)
CCC1=[N+]([O-])C(C)(/C(C)=N\O)N(O)C1(C)C (configuration not stated)	3.88% (inactive)
CCN(C[C@H]1N[C@@](CC)(C(=O)OC)[C@H]2C(=O)N(C)C(=O)[C@@H]12)C(=O)Nc1ccc(F)cc1	-0.26% (inactive)
CCC1CCCCN1CCNS(=O)(=O)c1ccc2c(c1)CCN2C(C)=O (configuration not stated)	2.47% (inactive)
N#CC1=C(N)OC2=C(C(=O)CCC2)C1C1CC=CCC1 (configuration not stated)	-4.35% (inactive)
COc1ccc(N2CCN(CCCNC(=O)C3CCN(S(=O)(=O)N4CCOCC4)CC3)CC2)cc1	-0.18% (inactive)
Cc1cc(C)n(-c2nnc(N3CCN(c4ccccc4)CC3)nn2)n1	-0.36% (inactive)
Cc1cc(C)cc(NC(=O)N2CCC(NC(=O)c3ccc(F)cc3)CC2)c1	18.7% (active)
CCCc1nc(N)nc2c1C(=O)CC(C)(C)C2	3.62% (inactive)
Cc1ccc(CNC(=O)CCN2C(=O)[C@@H]3Cc4ccccc4CN3C2=O)cc1	-3.61% (inactive)
Oc1c(C(c2cccs2)N2CCN(c3ccc(F)cc3)CC2)sc2ncnn12 (configuration not stated)	-5.38% (inactive)
CCCCCCCCN1C(=O)[C@H](CC(=O)NCC23CC4CC(CC(C4)C2)C3)C[C@@]2(C(=O)OC)CCCCC=C12	-2.23% (inactive)
Cc1ccc(C2SCC(=O)N2c2ccccc2)cc1 (configuration not stated)	13.5% (inactive)
CCN(C(=O)CSc1nnc(-c2ccncc2)o1)c1ccccc1	-1.49% (inactive)
CCc1nn(CCCC(=O)NCc2ccc(C)cc2)c(=O)c2cc3occc3n12	2.21% (inactive)
Cc1cc(C)n(Cc2cnc(N3CCOCC3)s2)n1	-0.72% (inactive)
COc1cccc(OC)c1C(=O)Nc1ccc(N2CCCCC2)cc1	20.9% (active)
O=C(NNS(=O)(=O)c1ccc(Cl)cc1)C1CCN(Cc2ccccc2)CC1	-22.7% (inactive)
